Test results taken from ChEMBL document CHEMBL4002637, “Synthesis, characterization, in vitro SAR and in vivo evaluation of N,N'bisnaphthylmethyl 2-alkyl substituted imidazolium salts against NSCLC” (Bioorg Med Chem Lett, 2017).
Active and inactive are the calls of the source. The rule behind the calls is not given here.

What was measured:
[1] = tested on: NCI-H460; experiment: Antiproliferative activity against human NCI-H460 cells using 1% DMSO/water compound formulation after 72 hrs by MTT assay; type: functional, cell-based; details: NCI-H460, 72 h
Summary of the method: (§1)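 MTT anti-proliferation on NSCLC lines. Compounds dissolved in DMSO, diluted with water to 1% DMSO, then into growth medium (max 0.032% DMSO on cells); or dissolved in 10% (w/v) 2-HPβCD in water, then diluted (max 0.008% w/w 2-HPβCD in wells; vehicle controls at 0.008%). IC50 = concentration giving 50% loss of viability versus control cells. Cisplatin dissolved in water with stirring.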

[2] = tested on: NCI-H460; experiment: Antiproliferative activity against human NCI-H460 cells using 10% 2-HPbetaCD compound formulation after 72 hrs by MTT assay; type: functional, cell-based; details: NCI-H460, 72 h; summary of the method: as §1
[3] = tested on: NCI-H1975; experiment: Antiproliferative activity against human NCI-H1975 cells using 1% DMSO/water compound formulation after 72 hrs by MTT assay; type: functional, cell-based; details: NCI-H1975, 72 h; summary of the method: as §1
[4] = tested on: NCI-H1975; experiment: Antiproliferative activity against human NCI-H1975 cells using 10% 2-HPbetaCD compound formulation after 72 hrs by MTT assay; type: functional, cell-based; details: NCI-H1975, 72 h; summary of the method: as §1
[5] = tested on: A549; experiment: Antiproliferative activity against human A549 cells using 1% DMSO/water compound formulation after 72 hrs by MTT assay; type: functional, cell-based; details: A549, 72 h; summary of the method: as §1
[6] = tested on: A549; experiment: Antiproliferative activity against human A549 cells using 10% 2-HPbetaCD compound formulation after 72 hrs by MTT assay; type: functional, cell-based; details: A549, 72 h; summary of the method: as §1
[7] = tested on: HCC827; experiment: Antiproliferative activity against human HCC827 cells using 1% DMSO/water compound formulation after 72 hrs by MTT assay; type: functional, cell-based; details: HCC827, 72 h; summary of the method: as §1
[8] = tested on: HCC827; experiment: Antiproliferative activity against human HCC827 cells using 10% 2-HPbetaCD compound formulation after 72 hrs by MTT assay; type: functional, cell-based; details: HCC827, 72 h; summary of the method: as §1
[9] = Aqueous solubility of the compound in water; type: physicochemical; details: buffer
[10] = Solubility of the compound in 1% DMSO/water solution; type: physicochemical; details: buffer
[11] = Solubility of the compound in 10% 2-HPbetaCD/water solution; type: physicochemical
[12] = tested on: A549; experiment: Growth inhibition of human A549 cells assessed as cell growth at 10 uM after 24 hrs by SRB assay relative to control; type: functional; details: A549, 24 h, read-out: Activity
Summary of the method: (§2)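 NCI DTP one-dose screen: cells plated at density set by doubling rate, incubated overnight, then exposed to compound at 10 μM for 24 hours. Growth percentage from protein density at end versus start of experiment, relative to initial cell number.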

[13] = tested on: EKVX; experiment: Growth inhibition of human EKVX cells assessed as cell growth at 10 uM after 24 hrs by SRB assay relative to control; type: functional; details: read-out: Activity; summary of the method: as §2
[14] = tested on: HOP-62; experiment: Growth inhibition of human HOP62 cells assessed as cell growth at 10 uM after 24 hrs by SRB assay relative to control; type: functional; details: HOP-62, 24 h, read-out: Activity; summary of the method: as §2
[15] = tested on: HOP-92; experiment: Growth inhibition of human HOP92 cells assessed as cell growth at 10 uM after 24 hrs by SRB assay relative to control; type: functional; details: HOP-92, 24 h, read-out: Activity; summary of the method: as §2
[16] = tested on: NCI-H226; experiment: Growth inhibition of human NCI-H226 cells assessed as cell growth at 10 uM after 24 hrs by SRB assay relative to control; type: functional; details: NCI-H226, 24 h, read-out: Activity; summary of the method: as §2
[17] = tested on: NCI-H23; experiment: Growth inhibition of human NCI-H23 cells assessed as cell growth at 10 uM after 24 hrs by SRB assay relative to control; type: functional; details: NCI-H23, 24 h, read-out: Activity; summary of the method: as §2
[18] = tested on: NCI-H322M; experiment: Growth inhibition of human NCI-H322M cells assessed as cell growth at 10 uM after 24 hrs by SRB assay relative to control; type: functional; details: read-out: Activity; summary of the method: as §2
[19] = tested on: NCI-H460; experiment: Growth inhibition of human NCI-H460 cells assessed as cell growth at 10 uM after 24 hrs by SRB assay relative to control; type: functional; details: NCI-H460, 24 h, read-out: Activity; summary of the method: as §2
[20] = tested on: A549; experiment: Growth inhibition of human A549 cells after 24 hrs by SRB assay; type: functional; details: A549, 24 h; for CC50: read-out: LC50 (the source's name)
[21] = tested on: EKVX; experiment: Growth inhibition of human EKVX cells after 24 hrs by SRB assay; type: functional
[22] = tested on: HOP-62; experiment: Growth inhibition of human HOP62 cells after 24 hrs by SRB assay; type: functional; details: HOP-62, 24 h
[23] = tested on: HOP-92; experiment: Growth inhibition of human HOP92 cells after 24 hrs by SRB assay; type: functional; details: HOP-92, 24 h; for CC50: read-out: LC50 (the source's name)
[24] = tested on: NCI-H226; experiment: Growth inhibition of human NCI-H226 cells after 24 hrs by SRB assay; type: functional; details: NCI-H226, 24 h
[25] = tested on: NCI-H23; experiment: Growth inhibition of human NCI-H23 cells after 24 hrs by SRB assay; type: functional; details: NCI-H23, 24 h; for CC50: read-out: LC50 (the source's name)
[26] = tested on: NCI-H322M; experiment: Growth inhibition of human NCI-H322M cells after 24 hrs by SRB assay; type: functional
[27] = tested on: NCI-H460; experiment: Growth inhibition of human NCI-H460 cells after 24 hrs by SRB assay; type: functional; details: NCI-H460, 24 h; for CC50: read-out: LC50 (the source's name)
[28] = tested on: NCI-H522; experiment: Growth inhibition of human NCI-H522 cells after 24 hrs by SRB assay; type: functional; details: NCI-H522, 24 h; for CC50: read-out: LC50 (the source's name)
[29] = tested on: NCI-H460; experiment: Disruption of mitochondrial membrane potential in human NCI-H460 cells at 98 uM up to 1 hr by JC1/DAPI staining based confocal microscopic method; type: functional, cell-based
[30] = tested on: NCI-H460; experiment: Induction of apoptosis in human NCI-H460 cells assessed as cell shrinkage up to 1 hr by Annexin V-FITC/propidium iodide staining based fluorescence microscopic method; type: functional
[31] = tested on: NCI-H460; experiment: Induction of apoptosis in human NCI-H460 cells assessed as cell rounding up to 1 hr by Annexin V-FITC/propidium iodide staining based fluorescence microscopic method; type: functional
[32] = tested on: NCI-H460; experiment: Induction of apoptosis in human NCI-H460 cells assessed as cell detachment up to 1 hr by Annexin V-FITC/propidium iodide staining based fluorescence microscopic method; type: functional

CCCc1n(Cc2ccc3ccccc3c2)cc[n+]1Cc1ccc2ccccc2c1.[Br-]
IC50 [1]: 1910 nM
IC50 [2]: 2130 nM
IC50 [3]: 850 nM
IC50 [4]: 630 nM
IC50 [5]: 2.93 µM
IC50 [6]: 2.81 µM
IC50 [7]: 1450 nM
IC50 [8]: 1250 nM
solubility [9]: < 0.5 mg/mL
solubility [10]: Soluble
solubility ([11]; buffer): > 4.4 mg/mL
growth at 10 µM [12]: 31.6%
growth at 10 µM [13]: 21.1%
growth at 10 µM [14]: 5.82%
growth at 10 µM [15]: -38.3%
growth at 10 µM [16]: 0.23%
growth at 10 µM [17]: -28.2%
growth at 10 µM [18]: 23.2%
growth at 10 µM [19]: 3.26%
GI50 [20]: 2.67 µM
TGI [20]: 12.1 µM
CC50 [20]: 60.3 µM
GI50 [21]: 1710 nM
LC50 [21]: 60.5 µM
TGI [21]: 11.4 µM
GI50 [22]: 1260 nM
LC50 [22]: 6.19 µM
TGI [22]: 2.8 µM
GI50 [23]: 863 nM
TGI [23]: 2.66 µM
CC50 [23]: 7.58 µM
GI50 [24]: 1310 nM
LC50 [24]: > 100 µM
TGI [24]: 3.92 µM
GI50 [25]: 521 nM
TGI [25]: 2510 nM
CC50 [25]: 9.77 µM
GI50 [26]: 1960 nM
LC50 (lethal concentration 50%) [26]: 23.8 µM
TGI [26]: 6 µM
GI50 [27]: 1220 nM
TGI [27]: 3.01 µM
CC50 [27]: 7.44 µM
GI50 [28]: 378 nM
TGI [28]: 1680 nM
CC50 [28]: 4.92 µM

N#CC(C#N)=NNc1cccc(Cl)c1
Activity [29]: Active

Cc1n(Cc2ccc3ccccc3c2)cc[n+]1Cc1ccc2ccccc2c1.[Br-]
IC50 [1]: 2530 nM
IC50 [2]: 2700 nM
IC50 [3]: 830 nM
IC50 [4]: 750 nM
IC50 [5]: 3.42 µM
IC50 [6]: 3.43 µM
IC50 [7]: 2340 nM
IC50 [8]: 1980 nM
solubility [9]: < 0.5 mg/mL
solubility [10]: Soluble
solubility ([11]; buffer): > 4.4 mg/mL
growth at 10 µM [12]: 42.3%
growth at 10 µM [13]: 47%
growth at 10 µM [14]: 18%
growth at 10 µM [15]: -20.3%
growth at 10 µM [16]: 19%
growth at 10 µM [17]: 5.53%
growth at 10 µM [18]: 48.9%
growth at 10 µM [19]: 9.12%
GI50 [20]: 3.81 µM
TGI [20]: 21.3 µM
CC50 [20]: 66.1 µM
GI50 [21]: 2320 nM
LC50 [21]: 52.4 µM
TGI [21]: 17.1 µM
GI50 [22]: 1600 nM
LC50 [22]: 45.3 µM
TGI [22]: 8.35 µM
GI50 [23]: 673 nM
TGI [23]: 3.64 µM
CC50 [23]: 26.4 µM
GI50 [24]: 1850 nM
LC50 [24]: 64.1 µM
TGI [24]: 10.4 µM
GI50 [25]: 717 nM
TGI [25]: 2930 nM
CC50 [25]: 10.4 µM
GI50 [26]: 2460 nM
LC50 (lethal concentration 50%) [26]: 32.9 µM
TGI [26]: 10.4 µM
GI50 [27]: 1590 nM
TGI [27]: 10.7 µM
CC50 [27]: 44 µM
GI50 [28]: 256 nM
TGI [28]: 1810 nM
CC50 [28]: 6.72 µM

Clc1c(Cl)[n+](Cc2ccc3ccccc3c2)cn1Cc1ccc2ccccc2c1
IC50 [1]: 5000 nM
IC50 [3]: 5000 nM
IC50 [5]: 9 µM
IC50 [7]: 6000 nM
Activity [30]: Active
Activity [31]: Active
Activity [32]: Active

CCCCc1n(Cc2ccc3ccccc3c2)cc[n+]1Cc1ccc2ccccc2c1.[Br-]
IC50 [1]: 2620 nM
IC50 [2]: 2430 nM
IC50 [3]: 1740 nM
IC50 [4]: 1020 nM
IC50 [5]: 3.5 µM
IC50 [6]: 3.25 µM
IC50 [7]: 2640 nM
IC50 [8]: 2180 nM
solubility [9]: < 0.5 mg/mL
solubility [10]: Soluble
solubility ([11]; buffer): > 4.4 mg/mL
growth at 10 µM [12]: 29.8%
growth at 10 µM [13]: 14.4%
growth at 10 µM [14]: -2.71%
growth at 10 µM [15]: -38.2%
growth at 10 µM [16]: -0.47%
growth at 10 µM [17]: -23.8%
growth at 10 µM [18]: 23.3%
growth at 10 µM [19]: -13.1%
GI50 [25]: 793 nM
TGI [25]: 2310 nM
CC50 [25]: 5.85 µM
GI50 [26]: 1380 nM
TGI [26]: 2.75 µM

CC(C)c1n(Cc2ccc3ccccc3c2)cc[n+]1Cc1ccc2ccccc2c1.[Br-]
IC50 [1]: 920 nM
IC50 [2]: 860 nM
IC50 [3]: 690 nM
IC50 [4]: 620 nM
IC50 [5]: 2.54 µM
IC50 [6]: 2.13 µM
IC50 [7]: 1290 nM
IC50 [8]: 1140 nM
solubility [9]: < 0.5 mg/mL
solubility [10]: Soluble
solubility ([11]; 10% 2-HPbetaCD/water solution, read-out: solubility): > 4.4 mg/mL
